Experimental data taken from ChEMBL document CHEMBL2311432, “Synthesis, characterization and preliminary anticonvulsant evaluation of some 4-alkyl-1,2,4-triazoles” (Eur J Med Chem, 2013).

Experiments:
Mus musculus [1] = assay: Protective index, ratio of TD50 for Swiss mouse administered 120 mins before test to ED50 for Swiss mouse administered 120 mins before test; type: functional
Mus musculus [2] = assay: Protective index, ratio of TD50 for Swiss mouse administered 60 mins before test to ED50 for Swiss mouse administered 60 mins before test; type: functional
Mus musculus [3] = assay: Protective index, ratio of TD50 for Swiss mouse administered 30 mins before test to ED50 for Swiss mouse administered 30 mins before test; type: functional
Method in brief: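 PI equals chimney-test TD50 divided by MES-test ED50, both determined after i.p. dosing at the same pretreatment time in groups of 8 mice.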

Mus musculus [4] = assay: Protective index, ratio of TD50 for Swiss mouse administered 15 mins before test to ED50 for Swiss mouse administered 15 mins before test; type: functional
[5] = Neurotoxicity in ip dosed Swiss mouse assessed as delay in motor coordination administered 120 mins before test by chimney test; type: toxicity, organism-based; settings: in vivo
Method in brief: (§1)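 Chimney test (Boissier). Mice must climb backward up a transparent tube (3 cm i.d., 30 cm long) within 60 s, and failure marks motor impairment. At least four groups of 8 mice receive various i.p. doses at the stated pretreatment time. TD50 comes from log-probit dose-response analysis (Litchfield-Wilcoxon), ± S.E.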

[6] = Neurotoxicity in ip dosed Swiss mouse assessed as delay in motor coordination administered 60 mins before test by chimney test; type: toxicity, organism-based; settings: in vivo; method in brief: as §1
[7] = Neurotoxicity in ip dosed Swiss mouse assessed as delay in motor coordination administered 30 mins before test by chimney test; type: toxicity, organism-based; settings: in vivo; method in brief: as §1
[8] = Neurotoxicity in ip dosed Swiss mouse assessed as delay in motor coordination administered 15 mins before test by chimney test; type: toxicity, organism-based; settings: in vivo; method in brief: as §1
Mus musculus [9] = assay: Anticonvulsant activity in ip dosed Swiss mouse assessed as protection against maximal electroshock-induced seizure administered 120 mins before test; type: functional
Method in brief: (§2)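 Mice in groups of 8, each used once, given various i.p. doses of fresh solution at the stated pretreatment time before maximal electroshock. Protection percentages give dose-response lines by Litchfield-Wilcoxon. ED50 is the dose protecting 50% of mice against MES seizures, reported ± S.E.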

Mus musculus [10] = assay: Anticonvulsant activity in ip dosed Swiss mouse assessed as protection against maximal electroshock-induced seizure administered 60 mins before test; type: functional; method in brief: as §2
Mus musculus [11] = assay: Anticonvulsant activity in ip dosed Swiss mouse assessed as protection against maximal electroshock-induced seizure administered 30 mins before test; type: functional; method in brief: as §2
Mus musculus [12] = assay: Anticonvulsant activity in ip dosed Swiss mouse assessed as protection against maximal electroshock-induced seizure administered 15 mins before test; type: functional; method in brief: as §2
Mus musculus [13] = assay: Anticonvulsant activity in Swiss mouse assessed as protection against maximal electroshock-induced seizure at 300 mg/kg, ip administered 15 mins before test; type: functional; settings: route intraperitoneal
Method in brief: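 Mice in groups of 8, each used once, after 7 days' adaptation. Fixed 300 mg/kg dose given i.p. from freshly prepared solution, then maximal electroshock applied at the stated pretreatment time. Read-out is the percentage of the 8 mice protected against MES-induced seizures.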

Brain = assay: Drug uptake in Swiss mouse brain assessed as per 1 mg of tissue at 300 mg/kg, ip; type: ADME, organism-based; set-up: dose 300 mg/kg, route intraperitoneal; settings: in vivo

Drug uptake (Brain)	SMILES	Ratio TD50/ED50 (Mus musculus [1])	Ratio TD50/ED50 (Mus musculus [2])	Ratio TD50/ED50 (Mus musculus [3])	Ratio TD50/ED50 (Mus musculus [4])	TD50 at 2 h [5]	TD50 at 1 h [6]	TD50 at 0.5 h [7]	TD50 at 0.25 h [8]	ED50 (Mus musculus [9])	ED50 (Mus musculus [10])	ED50 (Mus musculus [11])	ED50 (Mus musculus [12])	Activity (Mus musculus [13])
–	CCn1c(S)nnc1-c1cccc(Cl)c1	2.8	2.9	3.7	4.8	887 mg/kg	742 mg/kg	753 mg/kg	731 mg/kg	320 mg/kg	252 mg/kg	204 mg/kg	153 mg/kg	100%
Not Active	CCCCCCCCCCCCn1c(-c2cccc(Cl)c2)n[nH]c1=S	–	–	–	–	–	–	–	–	–	–	–	–	–
–	CCCCn1c(-c2cccc(Cl)c2)n[nH]c1=S	1.4	2.7	5.2	10.3	429 mg/kg	414 mg/kg	405 mg/kg	398 mg/kg	311 mg/kg	156 mg/kg	77.8 mg/kg	38.5 mg/kg	100%
–	CCCCCn1c(-c2cccc(Cl)c2)n[nH]c1=S	2.7	4.4	4.8	6.7	392 mg/kg	303 mg/kg	310 mg/kg	310 mg/kg	147 mg/kg	69.5 mg/kg	65.2 mg/kg	46.5 mg/kg	100%
–	CCCCCCn1c(-c2cccc(Cl)c2)n[nH]c1=S	2.8	4.7	6.8	9.7	–	–	–	–	160 mg/kg	98.1 mg/kg	68.3 mg/kg	47.6 mg/kg	100%
–	CCCCCCCn1c(-c2cccc(Cl)c2)n[nH]c1=S	3.3	4.2	6.5	7.5	440 mg/kg	430 mg/kg	423 mg/kg	416 mg/kg	135 mg/kg	102 mg/kg	65.2 mg/kg	55.1 mg/kg	100%
–	CCCCCCCCCn1c(-c2cccc(Cl)c2)n[nH]c1=S	4.6	6.1	5.5	4.6	659 mg/kg	640 mg/kg	713 mg/kg	667 mg/kg	143 mg/kg	105 mg/kg	130 mg/kg	144 mg/kg	100%
–	CCCC(CCC)C(=O)[O-].CCCC(CCC)C(=O)[O-].[Mg+2] [MAGNESIUM VALPROATE]	–	–	–	–	512 mg/kg	417 mg/kg	373 mg/kg	363 mg/kg	–	–	–	–	–
